# Sampled rows, rich in hits. Any-hit rate of the full collection: about 1.2%.
# ARNT TACC3 PPI – disrupts binding between human ARNT and TACC3; Q9Y6A5; inhibition, % at 9.99 µM; 0.66% of 390,000 active; AlphaScreen His-ARNT PAS-B/GST-TACC3 binding, luminescence; TACC3 fragment carries E629A point mutation;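 active = mean inhibition of replicates at least 50% and at least half of replicates each reaching 50%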;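 note: 0% = complete ARNT plus TACC3 wells and 100% = ARNT alone without TACC3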
# CAL PDZ FP-1 – inhibitors of human CAL PDZ peptide binding. Q9HD26. purified CAL PDZ, TMR-peptide fluorescence polarization, 1 h. inhibition, % at 24.9 µM. 0.92% of 300,000 active;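 active = mean inhibition of at least 30% with at least half of replicates also reaching 30%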;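 note: 0% = DMSO neutral control and 100% = excess unlabeled competitor peptide PRC23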
# CaV13 ICDI inh – Disruptors of the CACNA1D IQ motif to Ca2+-dependent inactivation inhibitor domain association, primary screening, Förster resonance energy transfer in intact living …; inhibition, % at 12.3 µM; 0.098% of 340,000 active; HEK cells, CFP/YFP FRET ICDI-IQ, plate reader, 10 min; percent FRET-ratio fall versus neutral wells; AID 743397;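 active = mean replicate inhibition of at least 30% and at least 1% of replicates passing that level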;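 note: 0% = median of the neutral control wells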
# CAL PDZ FP-2 – inhibitors of human CAL PDZ peptide binding. Q9HD26. purified CAL PDZ, TMR-peptide fluorescence polarization, 1 h. inhibition, % at 20 µM. 0.02% of 330,000 active. AID 504414;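 active = highest replicate inhibition of at least 40%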;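 note: plate controls were DMSO neutral control wells for no effect and unlabeled competitor peptide control wells for full effect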
#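 material = purified tagged CAL PDZ domain construct (CerCALP) | buffer or medium = sodium phosphate/NaCl buffer pH 7.4 with TCEP, IgG, Thesit | reagent = TMR-labelled reporter peptide T*-PRC34 bound in PDZ groove | incubation = 1 h room-temperature incubation prior to read | measured by = fluorescence polarization (mP) | evaluation = percent inhibition from loss of millipolarization | control set = unlabelled peptide and DMSO controls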
# Numbers without * were called inactive; / = not tested or not shown.
SMILES,ARNT TACC3 PPI,CAL PDZ FP-1,CaV13 ICDI inh,CAL PDZ FP-2
O=C(O)C(c1ccccc1)N1C(=O)/C(=C/c2cccs2)SC1=S (stereo not drawn),65*,/,-4,-2
COc1ccc(-c2nc(N)ncc2-c2ccc(OC)c(OC)c2)c(O)c1,-12,59*,-4,/
Cc1nc(Cl)cc(N/N=C/c2ccc(O)cc2)n1,20,-3,-4,4
COc1ccc(C(=O)Nc2ccc3c(c2)C(=O)N(C)C[C@@H](OC)[C@@H](C)CN[C@@H](C)CO3)cc1,4,/,/,/
CCNC(=O)[C@@H]1[C@@H](CO)[C@@H]2Cn3c(ccc(-c4ccccc4)c3=O)[C@@H]2N1C(=O)C1CC1,-3,/,/,/
Cc1cccc(NC(=O)CSc2cccc3cccnc23)c1,57*,-6,-4,-1
COc1ccc(NC(=O)Nc2ccc3c(c2)C(=O)N([C@H](C)CO)C[C@@H](C)[C@H](CN(C)S(=O)(=O)c2ccc(Cl)cc2)OCCCC[C@H](C)O3)cc1,-1,/,/,/
CCn1nc(C(=O)Nc2nc(-c3ccccn3)cs2)c2ccccc2c1=O,17,6,-15,0
COc1ccc(N2CCN(C(=S)NCc3ccc(C)cc3)CC2)cc1,-1,32*,-3,0
Cc1ccc(S(=O)(=O)N(C)C[C@@H]2Oc3ccc(NC(=O)CCN4CCOCC4)cc3CC(=O)N([C@H](C)CO)C[C@H]2C)cc1,1,/,/,/
CC(C)C#Cc1cnc2c(c1)C(=O)N([C@@H](C)CO)C[C@@H](C)[C@H](CN(C)Cc1ccccc1)O2,1,/,/,/
O=C1c2ccccc2-c2onc3ccc(NCc4ccco4)c1c23,17,0,/,12
C[C@@H]1CCCCO[C@@H](CN(C)C(=O)Nc2ccccc2)[C@@H](C)CN([C@@H](C)CO)C(=O)c2cc(NC(=O)NC3CCCCC3)ccc2O1,-1,/,/,/
CCOC(=O)Cc1nnc(NC(=O)C(CC)Sc2nc(C)cc(=O)[nH]2)s1 (stereo not drawn),45*,/,-7,0
CC(C1CC1)N(Cc1ccccc1)C(=S)Nc1ccccc1Cl (stereo not drawn),0,88*,-1,-1
Cc1nnc2sc(SCC(=O)Nc3nccs3)nn2c1=O,76*,-4,-10,-2
Cc1[nH]c2ccccc2c1C(=O)CCl,-7,63*,-4,-1
CNC[C@H]1Oc2c(NC(=O)C3CC3)cccc2C(=O)N([C@H](C)CO)C[C@H]1C,0,/,/,/
C=C[C@H](OC)[C@@H](OC(=O)Nc1ccc(SC)cc1)c1ccc(OCCO)cc1,-25,/,/,/
Cn1cnc(S(=O)(=O)N2CC[C@@H]3[C@H]2c2cc(C#Cc4ccc(F)cc4)ccc2N[C@@H]3CO)c1,9,/,/,/
COc1ccc(C)cc1S(=O)(=O)N(C)CC(=O)NC1CCCCC1,-6,-1,-2,/
CCC/C(=N\NC(=O)CNC(=O)c1ccc(Cl)cc1)c1ccccc1,-6,78*,0,-1
COc1ccc(N2CCN(C(=S)Nc3cc(C)cc(C)c3)CC2)cc1,-18,0,-5,-2
COc1ccc(C)cc1S(=O)(=O)N(CC(=O)NC1CCCC1)c1ccc(F)cc1,46*,2,-4,-2
Cn1cccc1/C=N/NC(=O)c1sc2cc(Cl)ccc2c1Cl,/,/,42*,/
SMILES,ARNT TACC3 PPI,CAL PDZ FP-1,CaV13 ICDI inh,CAL PDZ FP-2
O=C(CN(c1cccc(Cl)c1)S(=O)(=O)c1ccc(Cl)cc1)NCc1ccccn1,47*,1,-6,0
CCN(Cc1ccccc1)S(=O)(=O)c1ccc(C(=O)Nc2nnc(C3CC3)o2)cc1,33,/,-6,-1
C=CCn1c(Cc2nc3ccccc3[nH]2)n[nH]c1=S,49*,/,-5,0
CC(C)NC(=O)N1C[C@@H]2[C@H](c3ccccc31)[C@@H](CO)N2C(=O)Nc1cccc(F)c1,3,/,/,/
O=C(C[C@H]1CC[C@@H]2[C@H](COC[C@@H](O)CN2C(=O)c2ccncc2)O1)NCc1cccc(F)c1,1,/,/,/
Cc1nnc(NC(=O)c2ccc(S(=O)(=O)N3CCCCCC3)cc2)o1,43,-2,-3,0
CC(C)c1nc2cc(C(=O)N(C)C3CCOCC3)ccc2o1,-4,43*,-2,-1
CC(=O)N(/N=C1\Sc2ccccc2C1=O)c1ccc(C)cc1C,1,-3,-3,0
COCCCn1c(=N)c(C(=O)NC2CCCCC2)cc2c(=O)n3ccccc3nc21,0,0,43*,-1
COc1cccc(OCCOc2ccc(/C=C3\C(=N)N4N=C(S(C)(=O)=O)SC4=NC3=O)cc2OC)c1,-3,55*,-7,-5
CC(Oc1ccc2ccc(=O)oc2c1)C(=O)NCCCn1ccnc1 (stereo not drawn),3,0,-2,-1
O=C(COc1ncnc2sccc12)Nc1ccc2c(c1)OCCO2,-8,44*,-5,-1
CN(C(=O)COC(=O)c1ccc(S(=O)(=O)N2CCOCC2)cc1)C1CCCCC1,-5,2,-2,0
COc1ccc(C(=O)Nc2cccc3nc(C)ccc23)c(OC)c1,20,5,-3,-3
Cc1cc(C)cc(NC2=C(N)C(=O)c3ccccc3C2=O)c1,31,0,/,-1
O=C(C[C@H]1C=C[C@H](NC(=O)Nc2cc(F)ccc2F)[C@@H](CO)O1)NCc1ccc2c(c1)OCO2,6,/,/,/
COc1ccc(CNC(=O)Cn2cc([N+](=O)[O-])cn2)cc1,2,/,-5,-1
COCC(C)N1CCC(Oc2cccc(C(=O)NCCc3ccccc3)c2)CC1 (stereo not drawn),5,49*,-5,0
Nc1ccc(C#Cc2ccc3c(=O)c4ccccc4oc3c2)cc1,4,1,106*,0
O=C(N/N=C/c1cc([N+](=O)[O-])ccc1O)C1CC1,54*,79*,-5,18
COc1ccccc1Oc1coc2cc(OC(=O)N3CCOCC3)ccc2c1=O,2,-2,-4,102*
c1ccc(N2CCN(c3nc(-c4ccccn4)nc4ccccc34)CC2)cc1,/,0,0,-3
CCCCNS(=O)(=O)c1ccc2nc(SCC(N)=O)[nH]c2c1,-5,-4,2,1
Nc1nc(CN2CCCCCC2)nc(Nc2ccccc2)n1,52*,-5,-4,0
Nn1c(SCC(=O)Nc2ccc3c(c2)OCCO3)nnc(CCC(=O)O)c1=O,-4,83*,-2,1
O=C(CN1CCOCC1)NCC[C@H]1CC[C@H](NC(=O)c2ccccc2F)[C@@H](CO)O1,7,/,/,/
O=C(NCc1cccc(F)c1)C1CCC(=O)N(CCCN2CCOCC2)C1 (stereo not drawn),/,1,-4,5

# Source: PubChem (Broad Institute)
